Test results reported in ChEMBL document CHEMBL1157359, “Binding of ceftobiprole and comparators to the penicillin-binding proteins of Escherichia coli, Pseudomonas aeruginosa, Staphylococcus aureus, and Streptococcus pneumoniae” (Antimicrob Agents Chemother, 2007).
≈ marks a conversion by molar mass, not a printed value.

Legend:
[1] = Inhibition of bocillin FL binding to penicillin-susceptible Streptococcus pneumoniae OC 8865 penicillin-binding protein 3
How it was run: (§1)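 Whole S. pneumoniae cells were used rather than isolated membranes. Cells were competed with drug and then labeled with Bocillin FL, and PBP bands were visualized by fluorescence imaging. IC50 is the drug concentration that inhibits Bocillin FL binding to each PBP by 50% relative to a no-drug control.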

[2] = tested on: Streptococcus pneumoniae; test: Antibacterial activity against penicillin-susceptible Streptococcus pneumoniae OC 8865 by CLSI method; type: functional
[3] = Inhibition of bocillin FL binding to penicillin-resistant Streptococcus pneumoniae OC 8819 penicillin-binding protein 1a; how it was run: as §1
[4] = Inhibition of bocillin FL binding to penicillin-resistant Streptococcus pneumoniae OC 8819 penicillin-binding protein 3; how it was run: as §1
[5] = tested on: Streptococcus pneumoniae; test: Antibacterial activity against penicillin-resistant Streptococcus pneumoniae OC 8819 by CLSI method; type: functional
[6] = target: T1, Penicillin-binding protein 1 (Staphylococcus aureus, UniProt Q53725); test: Inhibition of bocillin FL binding to methicillin-susceptible Staphylococcus aureus ATCC 29213 penicillin-binding protein 1
T1 sequence (Q53725 whole entry): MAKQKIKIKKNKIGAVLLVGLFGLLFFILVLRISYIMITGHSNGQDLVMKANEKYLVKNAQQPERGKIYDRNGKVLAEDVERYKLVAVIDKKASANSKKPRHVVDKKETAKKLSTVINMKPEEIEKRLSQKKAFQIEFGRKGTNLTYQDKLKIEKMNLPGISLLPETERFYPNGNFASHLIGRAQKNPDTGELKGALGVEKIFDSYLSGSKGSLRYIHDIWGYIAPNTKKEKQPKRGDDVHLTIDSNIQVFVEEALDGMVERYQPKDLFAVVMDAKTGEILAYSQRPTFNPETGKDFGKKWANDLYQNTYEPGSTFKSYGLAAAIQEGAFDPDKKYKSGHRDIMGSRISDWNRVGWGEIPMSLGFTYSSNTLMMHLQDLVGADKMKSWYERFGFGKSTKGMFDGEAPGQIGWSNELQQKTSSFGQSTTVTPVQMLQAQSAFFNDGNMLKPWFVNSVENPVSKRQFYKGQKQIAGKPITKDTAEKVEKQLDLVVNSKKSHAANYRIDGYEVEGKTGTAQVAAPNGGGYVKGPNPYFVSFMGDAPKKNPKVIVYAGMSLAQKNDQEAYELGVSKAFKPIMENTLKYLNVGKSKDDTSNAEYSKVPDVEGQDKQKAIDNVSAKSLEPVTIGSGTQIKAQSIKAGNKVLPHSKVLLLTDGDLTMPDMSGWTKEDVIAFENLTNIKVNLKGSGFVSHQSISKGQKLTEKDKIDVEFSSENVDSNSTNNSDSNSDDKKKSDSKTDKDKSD
How it was run: (§2)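 Isolated S. aureus ATCC 29213 PBPs exposed to drug over 0.001 μg/ml to 50 μg/ml, followed by Bocillin FL labeling and fluorescence imaging. IC50 is 50% inhibition of Bocillin FL binding relative to no-drug control.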

[7] = target: T2, Penicillin-binding protein 2 (Staphylococcus aureus, UniProt Q53729); test: Inhibition of bocillin FL binding to methicillin-susceptible Staphylococcus aureus ATCC 29213 penicillin-binding protein 2; how it was run: as §2
T2 sequence (Q53729 whole entry): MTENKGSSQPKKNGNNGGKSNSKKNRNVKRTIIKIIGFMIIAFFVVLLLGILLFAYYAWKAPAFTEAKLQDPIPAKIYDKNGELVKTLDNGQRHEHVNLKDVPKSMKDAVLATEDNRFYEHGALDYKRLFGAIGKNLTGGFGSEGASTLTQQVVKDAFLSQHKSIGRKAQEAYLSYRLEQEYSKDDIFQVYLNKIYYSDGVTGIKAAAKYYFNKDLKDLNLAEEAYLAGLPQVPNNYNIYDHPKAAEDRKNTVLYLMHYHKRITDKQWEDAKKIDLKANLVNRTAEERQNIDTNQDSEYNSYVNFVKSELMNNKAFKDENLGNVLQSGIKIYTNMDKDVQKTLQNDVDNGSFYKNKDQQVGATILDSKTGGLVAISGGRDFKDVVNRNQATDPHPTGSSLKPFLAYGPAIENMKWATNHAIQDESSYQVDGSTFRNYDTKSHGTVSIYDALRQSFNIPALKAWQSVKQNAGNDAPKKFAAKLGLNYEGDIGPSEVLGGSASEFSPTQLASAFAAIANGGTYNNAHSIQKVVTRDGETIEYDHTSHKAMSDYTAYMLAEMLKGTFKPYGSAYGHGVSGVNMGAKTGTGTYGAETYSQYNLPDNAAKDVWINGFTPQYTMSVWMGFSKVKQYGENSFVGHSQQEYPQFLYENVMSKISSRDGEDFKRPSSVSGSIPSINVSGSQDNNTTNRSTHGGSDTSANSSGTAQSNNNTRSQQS

[8] = Inhibition of bocillin FL binding to penicillin-susceptible Streptococcus pneumoniae OC 8865 penicillin-binding protein 1b
How it was run: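 S. pneumoniae OC 8865 PBPs assayed in whole cells; drug competition followed by Bocillin FL labeling and imaging of labeled PBPs. IC50 is 50% inhibition of Bocillin FL binding compared with a no-drug control.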

[9] = Inhibition of bocillin FL binding to Pseudomonas aeruginosa PAO1 penicillin-binding protein 1a
How it was run: (§3)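 P. aeruginosa PAO1 PBPs were isolated and competed with 10 drug concentrations from 0.06 μg/ml to 32 μg/ml before Bocillin FL labeling. Bands were detected by fluorescence imaging. IC50 was taken as 50% inhibition of Bocillin FL binding versus the no-drug sample.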

[10] = Inhibition of bocillin FL binding to Pseudomonas aeruginosa PAO1 penicillin-binding protein 4; how it was run: as §3

SMILES	IC50 [1] [µg/mL]	MIC [2] [µg/mL]	IC50 [3] [µg/mL]	IC50 [4] [µg/mL]	MIC [5] [µg/mL]	IC50 [6] [nM]	IC50 [7] [nM]	IC50 [8] [µg/mL]	IC50 [9] [µg/mL]	IC50 [10] [µg/mL]
CO/N=C(\C(=O)N[C@@H]1C(=O)N2C(C(=O)O)=C(CSc3nc(=O)c(O)nn3C)CS[C@H]12)c1csc(N)n1 (stereo in doubt) [CEFTRIAXONE]	0.02 (≈ 0.0361 µM)	0.03 (≈ 0.0541 µM)	0.02 (≈ 0.0361 µM)	0.01 (≈ 0.018 µM)	8 (≈ 14.4 µM)	902	180	0.03 (≈ 0.0541 µM)	–	–
CC(C)(O/N=C(\C(=O)N[C@@H]1C(=O)N2C(C(=O)[O-])=C(C[n+]3ccccc3)CS[C@H]12)c1csc(N)n1)C(=O)O [CEFTAZIDIME]	–	–	–	–	–	–	–	–	0.2 (≈ 0.366 µM)	2 (≈ 3.66 µM)
Nc1nc(/C(=N/O)C(=O)N[C@@H]2C(=O)N3C(C(=O)O)=C(/C=C4\CCN([C@@H]5CCNC5)C4=O)CS[C@H]23)ns1 [CEFTOBIPROLE]	0.02 (≈ 0.0374 µM)	0.008 (≈ 0.015 µM)	0.1 (≈ 0.187 µM)	0.01 (≈ 0.0187 µM)	1 (≈ 1.87 µM)	187	935	0.05 (≈ 0.0935 µM)	0.1 (≈ 0.187 µM)	0.2 (≈ 0.374 µM)
